One compound from ChEMBL document CHEMBL4325827, “Bifidenone: Structure-Activity Relationship and Advanced Preclinical Candidate” (J Med Chem, 2018) can be followed below.

In series [1] the test system is EKVX. The series is described as follows: Potency index, ratio of paclitaxel IC50 to compound IC50 for taxane-resistant human EKVX cells after 72 hrs by CellTiter 96 aqueous nonradioactive cell proliferation assay. The class given is functional.
The subject of series [2] is LOX IMVI. The series is described as follows: Antitumor activity against human LOXIMVI cells xenografted in Crl:NU(NCr)-Foxn1 nu mouse assessed as tumor growth inhibition at 30 mg/kg, ip qd for 7 consecutive days relative to control. The class given is functional. Particulars: read-out: TGI. The method, boiled down: (§1)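 Female athymic nude mice bearing subcutaneous xenografts, started from cultured cells (NCI-H460, Calu-6, NCI-H69, LOX-IMVI) or from serially passaged tumour fragments (NCI-H522). Mice were grouped into vehicle and treatment arms at tumour volumes of about 75-200 mm3. Dosing was ip at 5-10 mL/kg in 22% ethanol, 38% PEG400, 40% 20 mM Na citrate pH 5.0. Caliper volumes were taken as (length × width2)/2. Treated and control delta weights were median tumour weight minus staging-day median.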

For series [3], the target named is Tubulin (Sus scrofa) (UniProt P02554+P02550). Kind of series: Inhibition of pig tubulin polymerization at 10 uM measured at 1 min intervals for 60 mins. Type of series: protein assay. The method, boiled down: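 Polymerization assay using porcine tubulin.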
Series [4] relates to NCI/ADR-RES. The series is described as follows: Antiproliferative activity against taxane-resistant human NCI/ADR-RES cells after 72 hrs by CellTiter 96 aqueous nonradioactive cell proliferation assay. The class given is functional, cell-based. A digest of the protocol:
(§2)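 Antiproliferation in cultured tumour cells, at least 3 replicate wells per concentration per experiment. NCI-H460 came from ATCC. M14, NCI/ADR-RES, OVCAR-4, HCT-15, ACHN and SF-295 came from the National Cancer Institute. IC50 reported from single experiments where no SD is given.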

Series [5] is described as follows: Toxicity in Crl:NU(NCr)-Foxn1 nu mouse xenografted with human NCI-H69 cells assessed as maximum body weight loss at 60 mg/kg, ip dosed on day 1 followed by 4 days rest and subsequently dosed at 60 mg/kg, ip qd administered for 3 consecutive days followed by 2 days of rest for 2 cycles measured after 3 days post dose relative to control. Particulars: in vivo, 72 h. Type of series: organism-based. The method, boiled down:
as §1

Series [6] has as its system HCT-15. The series is described as follows: Potency index, ratio of paclitaxel IC50 to compound IC50 for taxane-resistant human HCT15 cells after 72 hrs by CellTiter 96 aqueous nonradioactive cell proliferation assay. The class given is functional.
Series [7] is described as follows: Toxicity in Crl:NU(NCr)-Foxn1 nu mouse xenografted with human Calu6 cells assessed as mortality at 60 mg/kg, ip qd administered for 3 consecutive days followed by 2 days of rest for 4 cycles. The class given is organism-based. Particulars: in vivo, 48 h. A digest of the protocol:
(§3)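 Female athymic nude mice bearing subcutaneous xenografts started from cultured human tumor cells. Mice were split into vehicle and treatment groups once tumors reached about 75-200 mm3. Dosing was ip at 5-10 mL/kg in 22% ethanol, 38% PEG400, 40% 20 mM Na citrate pH 5.0. Deaths per group were recorded alongside maximum mean bodyweight loss.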

In series [8] the test system is NCI-H522. Kind of series: Antitumor activity against human NCI-H522 cells xenografted in Crl:NU(NCr)-Foxn1 nu mouse assessed as tumor growth inhibition at 40 mg/kg, ip qd administered for 3 consecutive days followed by 2 days of rest for 3 cycles relative to control. Type of series: functional. Particulars: 48 h, read-out: TGI. A digest of the protocol: as §1
A short description of series [9]: Toxicity in Crl:NU(NCr)-Foxn1 nu mouse xenografted with human NCI-H69 cells assessed as maximum body weight loss at 70 mg/kg, ip dosed on day 1 followed by 4 days rest and subsequently dosed at 70 mg/kg, ip qd administered for 3 consecutive days followed by 2 days of rest for 2 cycles measured after 3 days post dose relative to control. The class given is organism-based. The conditions noted are these: in vivo, 72 h. A digest of the protocol:
as §1
In general terms: A xenograft is tissue or cells of one species grown in another, often human tumour cells in immunodeficient mice.

Series [10] concerns LOX IMVI. The series is described as follows: Antitumor activity against human LOXIMVI cells xenografted in Crl:NU(NCr)-Foxn1 nu mouse assessed as tumor growth inhibition at 30 mg/kg, ip qd relative to control. The conditions noted are these: read-out: TGI.
The subject of series [11] is SF-295. The series is described as follows: Potency index, ratio of paclitaxel IC50 to compound IC50 for taxane-resistant human SF295 cells after 72 hrs by CellTiter 96 aqueous nonradioactive cell proliferation assay. Type of series: functional.
A short description of series [12]: Toxicity in Crl:NU(NCr)-Foxn1 nu mouse xenografted with human LOX-IMVI cells assessed as mortality at 40 mg/kg, ip qd administered for 5 consecutive days. Type of series: organism-based. The conditions noted are these: in vivo. A digest of the protocol:
as §3

In series [13] the test system is SF-295. The series is described as follows: Antiproliferative activity against taxane-resistant human SF295 cells after 72 hrs by CellTiter 96 aqueous nonradioactive cell proliferation assay. The class given is functional, cell-based. Particulars: SF-295, 72 h. The method, boiled down: as §2
Series [14] can be described thus: Toxicity in Crl:NU(NCr)-Foxn1 nu mouse xenografted with human LOX-IMVI cells assessed as maximum body weight loss at 30 mg/kg, ip qd administered for 7 consecutive days measured after 5 days post dose relative to control. Particulars: in vivo, 120 h. Type of series: organism-based. A digest of the protocol:
as §1

Series [15] relates to NCI-H522. The series is described as follows: Antitumor activity against human NCI-H522 cells xenografted in Crl:NU(NCr)-Foxn1 nu mouse assessed as tumor growth inhibition at 60 mg/kg, ip qd administered for 3 consecutive days followed by 2 days of rest for 3 cycles relative to control. The conditions noted are these: 48 h, read-out: TGI. The class given is functional. A digest of the protocol: as §1

The nature of series [16]: Toxicity in Crl:NU(NCr)-Foxn1 nu mouse xenografted with human […] cells assessed as mortality at 60 mg/kg, ip qd administered for 3 consecutive days followed by 2 days of rest for 3 cycles. The conditions noted are these: in vivo, 48 h. Type of series: organism-based. A digest of the protocol:
(§4)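 Female athymic nude mice bearing subcutaneous NCI-H522 xenografts started from tumor fragments kept by continuous in vivo passage. Mice were grouped once tumors reached about 75-200 mm3. Dosing was ip at 5-10 mL/kg in 22% ethanol, 38% PEG400, 40% 20 mM Na citrate pH 5.0. Deaths per group were recorded with maximum mean bodyweight loss.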

Series [17] in a line: Toxicity in Crl:NU(NCr)-Foxn1 nu mouse xenografted with human NCI-H460 cells assessed as mortality at 60 mg/kg, ip qd administered for 3 consecutive days followed by 2 days of rest for 3 cycles. The class given is organism-based. The conditions noted are these: in vivo, 48 h. A digest of the protocol:
as §3

The subject of series [18] is NCI-H460. The series is described as follows: Antitumor activity against human NCI-H460 cells xenografted in Crl:NU(NCr)-Foxn1 nu mouse assessed as tumor growth inhibition at 40 mg/kg, ip qd administered for 3 consecutive days followed by 2 days of rest for 3 cycles relative to control. The class given is functional. The conditions noted are these: 48 h, read-out: TGI. A digest of the protocol: as §1

The subject of series [19] is NCI-H460. The series is described as follows: Antitumor activity against human NCI-H460 cells xenografted in Crl:NU(NCr)-Foxn1 nu mouse assessed as tumor growth inhibition at 60 mg/kg, ip qd administered for 3 consecutive days followed by 2 days of rest for 3 cycles relative to control. Type of series: functional. The conditions noted are these: 48 h, read-out: TGI. A digest of the protocol: as §1

Series [20] is described as follows: Toxicity in Crl:NU(NCr)-Foxn1 nu mouse xenografted with human NCI-H460 cells assessed as maximum body weight loss at 40 mg/kg, ip qd administered for 3 consecutive days followed by 2 days of rest for 3 cycles measured after 7 days post dose relative to control. The conditions noted are these: in vivo, 168 h. The class given is organism-based. A digest of the protocol: as §1

Series [21] is described as follows: Toxicity in Crl:NU(NCr)-Foxn1 nu mouse xenografted with human […] cells assessed as mortality at 40 mg/kg, ip qd administered for 3 consecutive days followed by 2 days of rest for 3 cycles. Type of series: organism-based. Particulars: in vivo, 48 h. A digest of the protocol: as §4
For series [22], the system named is ACHN. The series is described as follows: Potency index, ratio of paclitaxel IC50 to compound IC50 for taxane-resistant human ACHN cells after 72 hrs by CellTiter 96 aqueous nonradioactive cell proliferation assay. The class given is functional.
A short description of series [23]: Toxicity in Crl:NU(NCr)-Foxn1 nu mouse xenografted with human […] cells assessed as maximum body weight loss at 60 mg/kg, ip qd administered for 3 consecutive days followed by 2 days of rest for 3 cycles measured after 3 days post dose relative to control. Type of series: organism-based. Particulars: in vivo, 72 h. A digest of the protocol:
as §1

Calls of active or inactive are those of the source. No cut-off for these calls is given here.

Tubulin (Sus scrofa), sequence (P02550 whole entry, looked up): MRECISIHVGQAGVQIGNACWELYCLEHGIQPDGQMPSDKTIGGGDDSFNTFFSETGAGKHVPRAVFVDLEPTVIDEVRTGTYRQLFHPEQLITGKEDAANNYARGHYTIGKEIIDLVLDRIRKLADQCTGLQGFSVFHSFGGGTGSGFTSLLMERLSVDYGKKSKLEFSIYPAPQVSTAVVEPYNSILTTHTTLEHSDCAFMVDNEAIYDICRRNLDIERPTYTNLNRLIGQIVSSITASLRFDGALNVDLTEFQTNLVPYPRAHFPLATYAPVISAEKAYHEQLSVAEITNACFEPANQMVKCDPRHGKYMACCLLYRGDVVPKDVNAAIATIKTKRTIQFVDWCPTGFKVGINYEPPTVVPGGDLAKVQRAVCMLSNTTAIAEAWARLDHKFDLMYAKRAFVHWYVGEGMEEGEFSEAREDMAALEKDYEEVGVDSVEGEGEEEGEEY
Tubulin (Sus scrofa), sequence (P02554 whole entry, looked up): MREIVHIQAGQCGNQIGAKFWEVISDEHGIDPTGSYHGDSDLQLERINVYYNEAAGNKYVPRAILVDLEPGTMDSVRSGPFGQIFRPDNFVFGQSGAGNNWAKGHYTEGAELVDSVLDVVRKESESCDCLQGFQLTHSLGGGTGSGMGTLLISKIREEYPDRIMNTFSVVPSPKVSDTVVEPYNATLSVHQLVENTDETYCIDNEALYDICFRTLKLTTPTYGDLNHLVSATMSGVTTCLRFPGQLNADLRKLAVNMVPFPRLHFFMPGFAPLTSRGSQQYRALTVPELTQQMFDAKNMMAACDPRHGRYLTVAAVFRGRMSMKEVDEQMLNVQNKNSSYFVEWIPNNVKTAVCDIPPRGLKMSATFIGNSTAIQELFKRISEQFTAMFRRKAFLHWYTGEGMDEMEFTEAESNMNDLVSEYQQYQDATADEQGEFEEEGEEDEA

On to `C=CC[C@H]1C[C@]2([C@H](C)Cc3cc(O)c(OC)cc3F)OCOC2=CC1=O`, for which the “Ratio IC50” value is listed as 21 in series [1], 14 in [6], 6 in series [11] and 7 in [22]. Also, the inhibition in vivo at 30 mg/kg in series [2] and in series [10] was 63% in each case. In addition, the inhibition entry in series [3] was “Active”. Moreover, the IC50 (commonly the point on the concentration scale where inhibition reaches its midpoint) in series [4] came out at 9 nM; in series [13], 9.6 nM. Besides, the Activity in [5] was 6%; in series [7], “Non-Toxic”; in [9], 9%; in series [12] it was “Non-Toxic”; in series [14], 9%; in [16], “Non-Toxic”. Moreover, the Activity result in series [17] was “Non-Toxic”; in series [20] it was 7%; in series [21], “Non-Toxic”; in [23], 9%. Also, the inhibition in vivo at 40 mg/kg in series [8] is 54%; in series [18] it was 71%. In addition, the figures for the inhibition in vivo at 60 mg/kg in series [15] and in series [19] were 82% and 67%, respectively.
